Reference: ChEMBL document CHEMBL1781937, “Antioxydant activity of β-carboline derivatives in the LDL oxidation model” (2011)

Experiments:
[1] = Antioxidant activity against copper-induced LDL-oxidation assessed as length of lag phase of oxidative procedure of LDL at 0.1 to 10 uM measured every 10 mins for 8 hrs by spectrophotometry relative to 1 uM of copper; type: functional
In short: (§1)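 Copper oxidation of LDL: LDL isolated by NaBr density ultracentrifugation (1.019–1.063 g/mL) and dialysed in 0.01 M PBS pH 7.4 under N2 at 4 °C. 20 µL of 16.6 µM CuSO4 is added to 160 µL LDL (125 µg protein/mL) with compound (0.1–10 µM) or PBS at 30 °C. A234 is read every 10 min for 8 h. R is the compound lag phase divided by the control lag phase.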

[2] = Antioxidant activity against CuSO4-induced LDL-oxidation assessed as increase in lag phase of conjugated diene formation by 1.5 times measured every 10 mins for 8 hrs by spectrophotometry analysis
[3] = Antioxidant activity against copper-induced LDL-oxidation assessed as length of lag phase of oxidative procedure of LDL at 0.1 to 10 uM measured every 10 mins for 8 hrs by spectrophotometry relative to 5 uM of copper; type: functional; in short: as §1
[4] = Antioxidant activity against APPH-induced LDL-oxidation assessed as length of lag phase of oxidative procedure of LDL at 0.1 to 10 uM measured every 10 mins for 8 hrs by spectrophotometry relative to 1 uM of APPH; type: functional
In short: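 AAPH oxidation of LDL: LDL isolated by NaBr density ultracentrifugation (1.019–1.063 g/mL) and dialysed in 0.01 M PBS pH 7.4 under N2 at 4 °C. 160 µL LDL (125 µg protein/mL) is mixed with 20 µL of 2 mM AAPH and compound (0.1–10 µM) at 30 °C. Conjugated dienes are read at 234 nm every 10 min for 8 h. R is the lag phase with compound divided by the control lag phase.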

[5] = Antioxidant activity in BAEC assessed as protection against air-oxidized LDL-induced cell death at 10 uM pretreated for 24 hrs before air-oxidized LDL challenge measured after 16 hrs by lactate dehydrogenase release assay (reference value: 22.76 +/- 1.53 %); type: functional, Bos taurus

For `CCCN1CCc2c([nH]c3ccc(CC)cc23)C1c1ccc(OC)cc1` (stereo not drawn), which Ratio [1] is on record?
The Ratio was 1.

And the ED50 [2]?
Its ED50 is 3 µM.

What about the Activity [3] of the same molecule?
Its Activity is 1.7.

What does the source list for `CCC(=O)N1CCc2c([nH]c3ccc(CC)cc23)C1c1cccc(OC)c1` (stereo not drawn)?
Ratio [1]: 1; ED50 [2]: 9 µM; Activity [3]: 1.2

For `CCCCCCCCCN1CCc2c([nH]c3ccc(CC)cc23)C1c1cccc(OC)c1` (stereo not drawn), which Ratio [1] is on record?
The Ratio was 1.

And the ED50 [2]?
The ED50 was 9 µM.

And the Activity [3]?
The Activity was 1.2.

Which Ratio [1] does the source give for `COc1cccc(C2NCCc3c2[nH]c2ccc(OCc4ccccc4)cc32)c1` (stereo not drawn) here?
The Ratio was 1.1.

What about the ED50 [2] of the same molecule?
The ED50 was 5 µM.

And the Activity [3]?
The Activity was 1.5.

Which results are given for `CCc1ccc2[nH]c3c(c2c1)CCNC3c1cc(C(C)(C)C)c(O)c(C(C)(C)C)c1` (stereo not drawn)?
Ratio [1]: 2.8; ED50 [2]: < 0.1 µM; Activity [4]: 2.7; Activity [5]: 13.26%; Activity [3]: > 5

What does the source list for `CCCN1CCc2c([nH]c3ccc(CC)cc23)C1c1cccc(OCc2ccccc2)c1` (stereo not drawn)?
Ratio [1]: 2.2; ED50 [2]: 0.1 µM; Activity [4]: 2.3; Activity [5]: 13.42%; Activity [3]: 4.2

For `CCCN1CCc2c([nH]c3ccc(CC)cc23)C1c1cccc(OC)c1` (stereo not drawn), which Ratio [1] is on record?
Its Ratio is 1.2.

And the ED50 [2]?
The ED50 was 4 µM.

What about the Activity [5] of the same molecule?
Its Activity is 15.32%.

And the Activity [3]?
Its Activity is 1.6.

What does the source list for `CCc1ccc2[nH]c3c(c2c1)CCNC3c1ccc(OC)c(OC)c1` (stereo not drawn)?
Ratio [1]: 1; ED50 [2]: 10 µM; Activity [3]: 1.1

Which Ratio [1] does the source give for `CCc1ccc2[nH]c3c(c2c1)CCN(C(=O)OCc1ccccc1)C3c1ccc(OCc2ccccc2)c(OCc2ccccc2)c1` (stereo not drawn) here?
The Ratio was 1.1.

And the ED50 [2]?
The ED50 was 8 µM.

What about the Activity [3] of the same molecule?
Its Activity is 1.3.

Which results are given for `CCCN1CCc2c([nH]c3ccc(CC)cc23)C1c1ccc2c(c1)OCCO2` (stereo not drawn)?
Ratio [1]: 1; ED50 [2]: 9 µM; Activity [3]: 1.2

With `CCCN1CCc2c([nH]c3ccc(OCc4ccccc4)cc23)C1c1cccc(OC)c1` (stereo not drawn) as the molecule, how does the Ratio [1] read?
Its Ratio is 2.4.

And the ED50 [2]?
The ED50 was 0.1 µM.

What about the Activity [4] of the same molecule?
Its Activity is 2.4.

What about the Activity [5] of the same molecule?
The Activity was 13.22%.

What about the Activity [3] of the same molecule?
The Activity was 4.4.

For `CCc1ccc2[nH]c3c(c2c1)CCNC3c1ccc(OC)c(OC)c1OC` (stereo not drawn), which Ratio [1] is on record?
Its Ratio is 1.

What about the ED50 [2] of the same molecule?
The ED50 was 9 µM.

And the Activity [3]?
The Activity was 1.2.

What does the source list for `CCc1ccc2[nH]c3c(c2c1)CCNC3c1cccc(O)c1` (stereo not drawn)?
Ratio [1]: 2.7; ED50 [2]: < 0.1 µM; Activity [4]: 2.6; Activity [5]: 13.31%; Activity [3]: > 5

Which Ratio [1] does the source give for `CCCN1CCc2c([nH]c3ccc(CC)cc23)C1c1ccc(O)c(O)c1` (stereo not drawn) here?
Its Ratio is 2.7.

And the ED50 [2]?
The ED50 was under 0.1 µM.

What about the Activity [4] of the same molecule?
Its Activity is 2.7.

And the Activity [5]?
The Activity was 13.19%.

What about the Activity [3] of the same molecule?
The Activity was over 5.

Which Ratio [1] does the source give for `CCCN1CCc2c([nH]c3ccc(CC)cc23)C1c1ccc(OC)c(OC)c1` (stereo not drawn) here?
Its Ratio is 1.1.

What about the ED50 [2] of the same molecule?
The ED50 was 2 µM.

And the Activity [3]?
The Activity was 1.8.

With `CCCN1CCc2c([nH]c3ccc(CC)cc23)C1c1cc(OC)c(OC)c(OC)c1` (stereo not drawn) as the molecule, how does the Ratio [1] read?
Its Ratio is 1.2.

And the ED50 [2]?
Its ED50 is 2 µM.

And the Activity [3]?
Its Activity is 1.8.

For `CCc1ccc2[nH]c3c(c2c1)CCNC3c1cccc(OCc2ccccc2)c1` (stereo not drawn), which Ratio [1] is on record?
The Ratio was 1.

What about the ED50 [2] of the same molecule?
Its ED50 is 7 µM.

What about the Activity [4] of the same molecule?
Its Activity is 1.

And the Activity [5]?
Its Activity is 13.29%.

And the Activity [3]?
The Activity was 1.4.

Which results are given for `CCCN1CCc2c([nH]c3ccc(CC)cc23)C1c1ccc(OCc2ccccc2)c(OCc2ccccc2)c1` (stereo not drawn)?
Ratio [1]: 1.3; ED50 [2]: 3 µM; Activity [3]: 1.8

Which Ratio [1] does the source give for `CCc1ccc2[nH]c3c(c2c1)CCN(C)C3c1cccc(OC)c1` (stereo not drawn) here?
Its Ratio is 1.

What about the ED50 [2] of the same molecule?
Its ED50 is 1 µM.

And the Activity [3]?
Its Activity is 1.9.

Which Ratio [1] does the source give for `CCCN1CCc2c([nH]c3ccc(CC)cc23)C1c1cc(C(C)(C)C)c(O)c(C(C)(C)C)c1` (stereo not drawn) here?
The Ratio was 2.7.

What about the ED50 [2] of the same molecule?
The ED50 was under 0.1 µM.

What about the Activity [4] of the same molecule?
The Activity was 2.6.

What about the Activity [5] of the same molecule?
The Activity was 13.21%.

What about the Activity [3] of the same molecule?
Its Activity is over 5.

With `CCc1ccc2[nH]c3c(c2c1)CCNC3c1cc(OC)c(OC)c(OC)c1` (stereo not drawn) as the molecule, how does the Ratio [1] read?
Its Ratio is 1.

What about the ED50 [2] of the same molecule?
Its ED50 is 10 µM.

What about the Activity [3] of the same molecule?
Its Activity is 1.1.

With `CCCN1CCc2c([nH]c3ccc(CC)cc23)C1c1ccccc1OC` (stereo not drawn) as the molecule, how does the Ratio [1] read?
The Ratio was 1.

And the ED50 [2]?
Its ED50 is 4 µM.

And the Activity [3]?
The Activity was 1.6.

Which Ratio [1] does the source give for `CCc1ccc2[nH]c3c(c2c1)CCNC3c1ccc(OCc2ccccc2)c(OCc2ccccc2)c1` (stereo not drawn) here?
Its Ratio is 1.

What about the ED50 [2] of the same molecule?
Its ED50 is 7 µM.

What about the Activity [4] of the same molecule?
The Activity was 1.

What about the Activity [3] of the same molecule?
Its Activity is 1.4.

For `CCCN1CCc2c([nH]c3ccc(CC)cc23)C1c1cccc(O)c1` (stereo not drawn), which Ratio [1] is on record?
Its Ratio is 2.8.

And the ED50 [2]?
The ED50 was under 0.1 µM.

And the Activity [4]?
The Activity was 2.7.

And the Activity [5]?
The Activity was 13.2%.

What about the Activity [3] of the same molecule?
Its Activity is over 5.

With `CCc1ccc2[nH]c3c(c2c1)CCNC3c1ccccc1OC` (stereo not drawn) as the molecule, how does the Ratio [1] read?
Its Ratio is 1.2.

And the ED50 [2]?
The ED50 was 7 µM.

What about the Activity [3] of the same molecule?
Its Activity is 1.4.

Which Ratio [1] does the source give for `CCc1ccc2[nH]c3c(c2c1)CCN(C(=O)OCc1ccccc1)C3c1cccc(OCc2ccccc2)c1` (stereo not drawn) here?
The Ratio was 1.

And the ED50 [2]?
Its ED50 is 10 µM.

What about the Activity [3] of the same molecule?
The Activity was 1.

With `CCc1ccc2[nH]c3c(c2c1)CCNC3c1ccc(OC)cc1` (stereo not drawn) as the molecule, how does the Ratio [1] read?
The Ratio was 1.

And the ED50 [2]?
The ED50 was 9 µM.

What about the Activity [3] of the same molecule?
Its Activity is 1.2.

Which results are given for `CCc1ccc2[nH]c3c(c2c1)CCNC3c1ccc(O)c(O)c1` (stereo not drawn)?
Ratio [1]: 2.8; ED50 [2]: < 0.1 µM; Activity [4]: 2.6; Activity [5]: 13.3%; Activity [3]: > 5

With `CCCN1CCc2c([nH]c3ccc(O)cc23)C1c1cccc(OC)c1` (stereo not drawn) as the molecule, how does the Ratio [1] read?
Its Ratio is 1.9.

And the ED50 [2]?
The ED50 was 0.2 µM.

And the Activity [4]?
Its Activity is 2.1.

And the Activity [5]?
The Activity was 14.02%.

What about the Activity [3] of the same molecule?
The Activity was 3.2.

Which Ratio [1] does the source give for `CCCCCN1CCc2c([nH]c3ccc(CC)cc23)C1c1cccc(OC)c1` (stereo not drawn) here?
Its Ratio is 1.

What about the ED50 [2] of the same molecule?
Its ED50 is 9 µM.

What about the Activity [3] of the same molecule?
Its Activity is 1.2.

For `CCc1ccc2[nH]c3c(c2c1)CCNC3c1ccc2c(c1)OCCO2` (stereo not drawn), which Ratio [1] is on record?
Its Ratio is 1.

What about the ED50 [2] of the same molecule?
Its ED50 is 10 µM.

What about the Activity [3] of the same molecule?
The Activity was 1.1.

What does the source list for `CCc1ccc2[nH]c3c(c2c1)CCNC3c1cccc(OC)c1` (stereo not drawn)?
Ratio [1]: 1.1; ED50 [2]: 9 µM; Activity [3]: 1.2
